Screening results: PubChem, Sanford-Burnham Center for Chemical Genomics
Most compounds without a hit are left out; they make up all but 3% or so of the library.
Apaf-1 inh: inhibitors of human Apaf-1 apoptosome, primary screen, biochemical, DEVD-Rh110 fluorescence, uHTS; Apoptotic protease-activating factor 1 (Homo sapiens), O14727; reconstituted apoptosome caspase-3 activity; inhibition, % at 20 µM; actives 0.71% (n = 330,000); AID 489030, 2010; active = inhibition of at least 40% at 20 µM
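Assay system: Apoptosome proteins | Medium: pH 7.5 Hepes buffer with CHAPS, BSA, DTT | Also added: Cytochrome c and DEVD-Rh110 substrate | Times: 30 min plus 50 min, RT | Detection: Rhodamine 110 fluorescence at Ex 480/Em 540 nm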
SENP8 block-1: SENP8 protease inhibitors, primary screen, biochemical, luminescence. Sentrin-specific protease 8 (Homo sapiens), Q96LD8. AID 2540, 2010. inhibition, % at 10 µM. purified SENP8, Z-RLRGG-aminoluciferin cleavage. actives 1.2% (n = 330,000); in the data active = inhibition above about 50%
Target sequence (Q96LD8 whole entry, looked up): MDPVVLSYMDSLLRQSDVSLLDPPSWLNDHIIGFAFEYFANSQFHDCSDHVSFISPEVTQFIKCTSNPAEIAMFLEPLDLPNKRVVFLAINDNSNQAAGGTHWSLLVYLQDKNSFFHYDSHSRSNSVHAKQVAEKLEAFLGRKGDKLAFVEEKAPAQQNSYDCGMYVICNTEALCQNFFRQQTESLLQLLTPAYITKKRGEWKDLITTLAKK
UBC13 inh: UBC13 polyubiquitin chain formation inhibitors, primary screen, biochemical, TR-FRET, uHTS; actives 0.47% (n = 330,000); inhibition, % at 20 µM; AID 485273, 2010; in the data active = inhibition above about 45%, passing the limit was not always enough
SENP6 inh: SENP6 protease inhibitors, primary screen, biochemical, luminescence, uHTS; Recombinant SENP6 catalytic domain, aminoluciferin luminescence; inhibition, % at 10 µM; actives 1.8% (n = 330,000);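 active = inhibition above about 50% at the single tested dose, limit read from the data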
SENP8 block-2: human SENP8 protease inhibitors, primary screen, biochemical, fluorescence, Nedd8 protein substrate, uHTS; recombinant SENP8; actives 0.64% (n = 360,000); inhibition, % at 20 µM; in the data active = inhibition mostly above about 40%, no sharp cut-off; inactive = mostly below about 27%
SENP7 inh: SENP7 protease inhibitors, primary screen, biochemical, luminescence, uHTS; Sentrin-specific protease 7 (Homo sapiens), Q9BQF6; recombinant SENP7, Z-RLRGG-aminoluciferin luminescence, 40 min; inhibition, % at 5 µM; actives 1.5% (n = 330,000);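 active = inhibition above about 50% at the single test dose, limit read from the data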
SENP8 conf: SENP8 protease inhibitors, retest, confirmation, biochemical, luminescence, single concentration | actives 40% (n = 6,200) | AID 488912, 2010 | shares compounds with SENP7 inh | inhibition, % at 12.5 µM | Recombinant SENP8, Z-RLRGG-aminoluciferin luminescence, 60 min;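 active = mean inhibition across replicates above about 50%, limit read from the data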
SENP6 conf: SENP6 protease inhibitors, confirmation, biochemical, luminescence, single concentration; recombinant SENP6, Z-RLRGG-aminoluciferin luminescence; shares compounds with SENP7 inh; actives 58% (n = 6,200); inhibition, % at 12.5 µM
SENP7 confirm: SENP7 protease inhibitors, retest, confirmation, biochemical, luminescence, single concentration; shares compounds with SENP7 inh; recombinant SENP7, Z-RLRGG-aminoluciferin luminescence, 40 min; inhibition, % at 12.5 µM; actives 69% (n = 6,200); AID 488917, 2010
Casp3 select: caspase-3 protease inhibitors, confirmation, selectivity assay for SENP inhibitor project, biochemical, single concentration | shares compounds with SENP7 inh | AID 488918, 2010 | actives 60% (n = 6,200) | inhibition, % at 12.5 µM | purified caspase-3, Z-DEVD-aminoluciferin luminescence, 60 min;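 active = mean inhibition above about 50%, limit read from the data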
Target sequence (P42574 28-227 limits assumed): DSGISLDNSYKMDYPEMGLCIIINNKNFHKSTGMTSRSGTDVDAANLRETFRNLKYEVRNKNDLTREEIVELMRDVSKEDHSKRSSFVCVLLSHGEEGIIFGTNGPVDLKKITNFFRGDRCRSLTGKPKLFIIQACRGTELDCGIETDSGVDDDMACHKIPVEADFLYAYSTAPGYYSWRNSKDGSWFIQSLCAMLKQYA
Luc interf: interferes with luciferase luminescence in SENP counter-screen. Pre-incubated SENP8/Z-RLRGG-aminoluciferin, luciferase luminescence interference. actives 39% (n = 6,200). inhibition, % at 12.5 µM. shares compounds with SENP7 inh;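 active = mean inhibition above about 50% when retested at one dose, limit read from the data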
Each line names hits and unclear results; the compound was inactive in the other large screens (follow-up assays come after a bar, where shown).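 Rule for the calls, unless noted: active = mean inhibition above about 50% in the one-dose retest (limit read from the data); inactive = the rest.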

COc1c(OC)c(O)c2c(=O)cc(-c3c(O)cccc3O)oc2c1OC	none
CC(=Nc1ccc(C)cc1)c1sc2ccccc2c1O	SENP8 block-1 90.1, SENP6 inh 94.0, SENP7 inh 95.5 | SENP8 conf 94.6 | SENP6 conf 95.8 | SENP7 confirm 100.6 | Casp3 select 85.0 | Luc interf inactive
O=C1CC(c2ccc3c(c2)OCCO3)Oc2ccc([N+](=O)[O-])cc21 (stereo not given)	SENP8 block-1 96, SENP6 inh 99, SENP7 inh 98 | SENP8 conf inactive | SENP6 conf 98 | SENP7 confirm 101 | Casp3 select 51 | Luc interf inactive
CC1Cc2nc(SCC(=O)NCC3CCCO3)n(Cc3ccccc3)c(=O)c2S1 (stereo not given)	none
COc1cccc(N/C=C/C(=O)c2ccc(C)cc2)c1	SENP8 block-1 94.8, SENP6 inh 90.9, SENP7 inh 96.2 | SENP8 conf 96.4 | SENP6 conf 97.5 | SENP7 confirm 101.0 | Casp3 select 94.3 | Luc interf 92.8
COc1cccc(C2=CC(=O)C(C(C)(C)C)N2C(C)(C)C)c1 (stereo not given)	none (no result: Apaf-1 inh, SENP8 block-1, UBC13 inh, SENP6 inh, SENP7 inh)
Cn1c(-c2nnn(-c3ccc(F)cc3)n2)cc2ccccc21	SENP6 inh 52.4 (no result: SENP8 block-2) | SENP8 conf inactive | SENP6 conf inactive | SENP7 confirm inactive | Casp3 select inactive | Luc interf inactive
CC1(C)CC(=O)C=C(c2ccc(-c3cnc4ccccc4c3)cc2)C1=O	none (no result: Apaf-1 inh, SENP8 block-1, UBC13 inh, SENP6 inh, SENP7 inh)
O=C(/C=C/Nc1ccc(Oc2ccccc2Cl)cc1)c1ccco1	none
Cc1nc2ccc(C(=O)NCCCN3CCCC3=O)cn2c1N(C)C(=O)CCc1ccccc1	none (no result: Apaf-1 inh, SENP8 block-1, UBC13 inh, SENP6 inh, SENP7 inh)
CCC(=O)Nc1ccc(-c2nnc(-c3ccccc3)o2)cc1	SENP6 inh 72, SENP7 inh 75 | SENP8 conf inactive | SENP6 conf inactive | SENP7 confirm inactive | Casp3 select inactive | Luc interf inactive
CC(C)(C)OC(=O)N1CCC(c2c(C(=O)NCC3CCN(C4CCCC4)C3)cnn2-c2ccc(F)cc2)CC1 (stereo not given)	SENP7 inh 56 | SENP8 conf inactive | SENP6 conf inactive | SENP7 confirm inactive | Casp3 select inactive | Luc interf inactive
O=C(Nc1ccc2c(c1)OCO2)c1cc(-c2ccccc2Cl)on1	none
COc1ccc(-c2cn3ccc4ccccc4c3n2)cc1	SENP8 block-1 83, SENP6 inh 92, SENP7 inh 92 | SENP8 conf inactive | SENP6 conf 86 | SENP7 confirm 100 | Casp3 select 87 | Luc interf inactive
Cc1cccc(CC(=O)NCCS(=O)(=O)N2CCN(c3ccccc3)CC2)c1	none (no result: Apaf-1 inh, SENP8 block-1, UBC13 inh, SENP6 inh, SENP7 inh)
Fc1cccc(C2NN=C(c3ccccc3)S2)c1 (stereo not given)	SENP8 block-1 52, SENP6 inh 92, SENP7 inh 97 | SENP8 conf inactive | SENP6 conf 54 | SENP7 confirm 80 | Casp3 select 65 | Luc interf inactive
